Measured values from the M2OR odorant receptor database.

Assays:
Settings in all cases: stereoisomer not certain
UniProt Q8VGX8 = molecular target: T1, UniProt Q8VGX8
T1 sequence (whole entry): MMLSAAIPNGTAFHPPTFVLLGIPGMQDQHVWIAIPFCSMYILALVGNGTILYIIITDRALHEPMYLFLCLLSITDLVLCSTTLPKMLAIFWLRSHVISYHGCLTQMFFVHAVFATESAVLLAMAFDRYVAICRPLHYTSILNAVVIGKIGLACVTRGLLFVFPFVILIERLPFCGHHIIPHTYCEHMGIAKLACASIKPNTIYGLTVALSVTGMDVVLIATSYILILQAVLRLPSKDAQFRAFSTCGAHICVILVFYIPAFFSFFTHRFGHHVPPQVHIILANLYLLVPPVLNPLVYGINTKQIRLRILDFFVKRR
Outline: (§1)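 Assay methods differ from source to source, frequently being transient luciferase assays in mammalian cell lines. For each receptor–molecule pair, the label responsive (active) applies when the original authors judged the measured signal statistically different from baseline, and non-responsive (inactive) applies otherwise.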

UniProt Q8VGY6 = molecular target: T2, UniProt Q8VGY6
T2 sequence (whole entry): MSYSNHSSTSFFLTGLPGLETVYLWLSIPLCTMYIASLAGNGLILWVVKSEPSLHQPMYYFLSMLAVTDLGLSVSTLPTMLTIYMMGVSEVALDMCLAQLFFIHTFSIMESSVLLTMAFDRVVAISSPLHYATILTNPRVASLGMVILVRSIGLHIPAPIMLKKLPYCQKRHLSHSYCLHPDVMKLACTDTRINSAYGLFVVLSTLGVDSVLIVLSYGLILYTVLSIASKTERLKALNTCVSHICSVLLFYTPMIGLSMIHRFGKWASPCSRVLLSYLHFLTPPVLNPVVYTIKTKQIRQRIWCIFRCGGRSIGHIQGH
Outline: as §1

UniProt Q8VGZ2 = molecular target: T3, UniProt Q8VGZ2
T3 sequence (whole entry): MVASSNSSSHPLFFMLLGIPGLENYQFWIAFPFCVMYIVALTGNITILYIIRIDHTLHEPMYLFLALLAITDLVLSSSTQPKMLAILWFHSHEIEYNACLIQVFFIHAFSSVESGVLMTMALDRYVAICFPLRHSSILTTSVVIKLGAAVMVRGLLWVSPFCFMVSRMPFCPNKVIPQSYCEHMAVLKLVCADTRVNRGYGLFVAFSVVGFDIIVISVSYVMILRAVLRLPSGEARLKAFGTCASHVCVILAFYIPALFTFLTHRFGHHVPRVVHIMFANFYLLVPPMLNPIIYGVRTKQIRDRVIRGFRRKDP
Outline: as §1

UniProt Q8VGZ7 = molecular target: T4, UniProt Q8VGZ7
T4 sequence (whole entry): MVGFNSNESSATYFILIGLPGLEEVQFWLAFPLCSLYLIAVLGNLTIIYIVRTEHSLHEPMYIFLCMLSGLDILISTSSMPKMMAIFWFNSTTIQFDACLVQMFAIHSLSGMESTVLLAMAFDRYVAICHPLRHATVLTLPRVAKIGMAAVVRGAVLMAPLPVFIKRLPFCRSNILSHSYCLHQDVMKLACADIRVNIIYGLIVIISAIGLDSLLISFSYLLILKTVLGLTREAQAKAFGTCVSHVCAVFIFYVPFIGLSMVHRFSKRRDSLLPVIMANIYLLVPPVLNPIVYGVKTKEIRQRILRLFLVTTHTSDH
Outline: as §1

UniProt Q8VH10 = molecular target: T5, UniProt Q8VH10
T5 sequence (whole entry): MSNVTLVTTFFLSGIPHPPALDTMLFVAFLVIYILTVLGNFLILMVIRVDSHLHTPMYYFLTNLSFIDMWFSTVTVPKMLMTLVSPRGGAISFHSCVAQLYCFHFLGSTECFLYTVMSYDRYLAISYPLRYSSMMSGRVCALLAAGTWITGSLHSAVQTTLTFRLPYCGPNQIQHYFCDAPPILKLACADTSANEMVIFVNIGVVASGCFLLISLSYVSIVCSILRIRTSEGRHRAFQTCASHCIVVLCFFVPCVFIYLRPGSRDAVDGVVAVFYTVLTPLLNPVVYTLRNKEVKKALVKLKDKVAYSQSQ
Outline: as §1

UniProt Q8VH16 = molecular target: T6, UniProt Q8VH16
T6 sequence (whole entry): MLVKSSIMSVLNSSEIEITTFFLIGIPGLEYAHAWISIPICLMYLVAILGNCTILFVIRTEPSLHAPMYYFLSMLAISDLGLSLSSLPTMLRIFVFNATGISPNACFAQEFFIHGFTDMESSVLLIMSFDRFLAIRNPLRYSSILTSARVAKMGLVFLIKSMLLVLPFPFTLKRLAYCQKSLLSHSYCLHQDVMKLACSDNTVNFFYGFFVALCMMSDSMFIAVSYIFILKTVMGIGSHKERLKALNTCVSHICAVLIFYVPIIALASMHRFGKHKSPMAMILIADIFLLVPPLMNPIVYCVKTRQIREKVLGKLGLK
Outline: as §1

UniProt Q8VH20 = molecular target: T7, UniProt Q8VH20
T7 sequence (whole entry): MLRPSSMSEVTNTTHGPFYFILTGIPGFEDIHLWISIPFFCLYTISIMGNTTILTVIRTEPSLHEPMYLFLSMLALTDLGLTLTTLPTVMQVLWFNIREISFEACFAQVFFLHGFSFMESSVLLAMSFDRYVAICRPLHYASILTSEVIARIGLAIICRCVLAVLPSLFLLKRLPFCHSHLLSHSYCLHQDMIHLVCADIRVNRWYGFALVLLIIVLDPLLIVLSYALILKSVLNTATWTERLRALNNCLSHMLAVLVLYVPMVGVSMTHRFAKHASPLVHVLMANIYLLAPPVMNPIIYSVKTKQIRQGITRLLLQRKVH
Outline: as §1

UniProt Q8VH21 = molecular target: T8, UniProt Q8VH21
T8 sequence (whole entry): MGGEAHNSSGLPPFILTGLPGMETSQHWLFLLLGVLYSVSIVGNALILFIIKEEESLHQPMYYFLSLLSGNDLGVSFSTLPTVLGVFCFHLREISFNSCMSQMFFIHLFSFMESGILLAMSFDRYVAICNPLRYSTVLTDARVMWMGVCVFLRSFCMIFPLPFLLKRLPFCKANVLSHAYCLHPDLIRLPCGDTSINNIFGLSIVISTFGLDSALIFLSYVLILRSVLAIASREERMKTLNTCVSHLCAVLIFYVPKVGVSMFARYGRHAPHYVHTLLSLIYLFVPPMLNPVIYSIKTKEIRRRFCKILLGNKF
Outline: as §1

UniProt Q924H8 = molecular target: T9, UniProt Q924H8
T9 sequence (whole entry): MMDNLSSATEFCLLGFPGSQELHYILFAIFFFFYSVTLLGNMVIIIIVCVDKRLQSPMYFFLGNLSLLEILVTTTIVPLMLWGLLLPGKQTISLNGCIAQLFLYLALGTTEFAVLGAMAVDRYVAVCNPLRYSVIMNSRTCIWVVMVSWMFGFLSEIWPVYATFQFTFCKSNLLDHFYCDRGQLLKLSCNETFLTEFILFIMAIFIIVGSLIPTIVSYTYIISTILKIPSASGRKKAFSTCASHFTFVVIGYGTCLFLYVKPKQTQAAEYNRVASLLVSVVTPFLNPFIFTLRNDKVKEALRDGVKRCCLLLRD
Outline: as §1

UniProt Q9EPN9 = molecular target: T10, UniProt Q9EPN9
T10 sequence (whole entry): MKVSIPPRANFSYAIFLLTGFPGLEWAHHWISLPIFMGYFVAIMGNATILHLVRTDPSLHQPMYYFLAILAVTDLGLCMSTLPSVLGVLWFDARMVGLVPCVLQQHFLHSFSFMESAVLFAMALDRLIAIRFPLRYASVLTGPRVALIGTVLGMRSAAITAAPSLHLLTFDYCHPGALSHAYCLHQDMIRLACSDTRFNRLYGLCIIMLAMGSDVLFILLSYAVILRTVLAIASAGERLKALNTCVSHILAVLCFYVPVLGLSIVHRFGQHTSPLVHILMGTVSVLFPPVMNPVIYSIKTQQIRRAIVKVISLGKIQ
Outline: as §1

UniProt Q9R0K2 = molecular target: UniProt Q9R0K2
UniProt Q9R0K2, sequence (Q9R0K2 as listed by the source): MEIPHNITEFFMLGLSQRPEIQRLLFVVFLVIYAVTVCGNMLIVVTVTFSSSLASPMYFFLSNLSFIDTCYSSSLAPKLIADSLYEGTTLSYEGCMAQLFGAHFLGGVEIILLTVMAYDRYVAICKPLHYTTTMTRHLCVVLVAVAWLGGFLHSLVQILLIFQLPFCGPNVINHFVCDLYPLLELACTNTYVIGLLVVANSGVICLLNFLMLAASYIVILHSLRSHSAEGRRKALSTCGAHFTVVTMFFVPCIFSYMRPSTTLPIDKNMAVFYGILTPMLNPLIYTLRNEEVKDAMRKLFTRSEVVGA
Outline: as §1

UniProt Q9WU86 = molecular target: T11, UniProt Q9WU86
T11 sequence (whole entry): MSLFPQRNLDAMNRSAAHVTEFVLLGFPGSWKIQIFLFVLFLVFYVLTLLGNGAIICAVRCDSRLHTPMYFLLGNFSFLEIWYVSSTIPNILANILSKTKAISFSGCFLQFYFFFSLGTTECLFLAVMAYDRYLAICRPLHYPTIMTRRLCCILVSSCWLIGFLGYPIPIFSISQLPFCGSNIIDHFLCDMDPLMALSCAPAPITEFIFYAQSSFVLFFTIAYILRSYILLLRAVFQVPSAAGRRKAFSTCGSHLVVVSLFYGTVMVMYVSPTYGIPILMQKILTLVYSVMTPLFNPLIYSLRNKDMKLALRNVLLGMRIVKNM
Outline: as §1

UniProt Q8VH18 = molecular target: T12, UniProt Q8VH18
T12 sequence (whole entry): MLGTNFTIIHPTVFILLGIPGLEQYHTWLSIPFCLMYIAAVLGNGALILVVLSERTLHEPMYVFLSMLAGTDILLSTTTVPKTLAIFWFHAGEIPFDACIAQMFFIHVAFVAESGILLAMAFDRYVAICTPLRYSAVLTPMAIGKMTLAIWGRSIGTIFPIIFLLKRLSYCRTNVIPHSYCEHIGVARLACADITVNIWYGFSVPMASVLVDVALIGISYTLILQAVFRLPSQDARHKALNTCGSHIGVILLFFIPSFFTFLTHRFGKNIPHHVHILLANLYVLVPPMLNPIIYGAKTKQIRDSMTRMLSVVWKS
Outline: as §1

UniProt Q924X8 = molecular target: T13, UniProt Q924X8
T13 sequence (whole entry): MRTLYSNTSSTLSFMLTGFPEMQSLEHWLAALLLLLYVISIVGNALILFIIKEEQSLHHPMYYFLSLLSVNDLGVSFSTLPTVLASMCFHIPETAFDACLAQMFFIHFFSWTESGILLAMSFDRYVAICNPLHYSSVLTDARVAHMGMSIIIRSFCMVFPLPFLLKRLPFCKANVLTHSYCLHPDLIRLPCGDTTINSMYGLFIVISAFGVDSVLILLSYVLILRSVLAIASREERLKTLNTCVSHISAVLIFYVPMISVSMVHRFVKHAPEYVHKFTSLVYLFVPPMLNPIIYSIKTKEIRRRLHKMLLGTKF
Outline: as §1

UniProt Q99NH4 = molecular target: T14, UniProt Q99NH4
T14 sequence (whole entry): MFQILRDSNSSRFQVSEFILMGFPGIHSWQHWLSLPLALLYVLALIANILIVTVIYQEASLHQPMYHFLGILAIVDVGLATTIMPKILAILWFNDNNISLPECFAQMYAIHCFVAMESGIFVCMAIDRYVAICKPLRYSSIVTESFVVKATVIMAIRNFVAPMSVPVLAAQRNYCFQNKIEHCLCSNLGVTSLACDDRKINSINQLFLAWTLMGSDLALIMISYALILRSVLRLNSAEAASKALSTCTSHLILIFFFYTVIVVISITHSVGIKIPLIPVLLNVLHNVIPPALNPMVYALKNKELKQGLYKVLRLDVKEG
Outline: as §1

UniProt Q9WU94 = molecular target: T15, UniProt Q9WU94
T15 sequence (whole entry): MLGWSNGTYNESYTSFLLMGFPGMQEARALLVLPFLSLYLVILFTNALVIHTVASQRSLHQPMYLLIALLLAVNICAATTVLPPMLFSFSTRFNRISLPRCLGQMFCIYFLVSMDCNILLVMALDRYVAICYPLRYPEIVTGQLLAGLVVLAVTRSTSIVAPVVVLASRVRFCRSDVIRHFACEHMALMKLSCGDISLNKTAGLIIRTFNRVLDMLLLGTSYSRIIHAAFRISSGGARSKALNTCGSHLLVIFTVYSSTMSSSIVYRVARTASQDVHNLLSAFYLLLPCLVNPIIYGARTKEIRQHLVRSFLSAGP
Outline: as §1

UniProt Q9WVD7 = molecular target: T16, UniProt Q9WVD7
T16 sequence (whole entry): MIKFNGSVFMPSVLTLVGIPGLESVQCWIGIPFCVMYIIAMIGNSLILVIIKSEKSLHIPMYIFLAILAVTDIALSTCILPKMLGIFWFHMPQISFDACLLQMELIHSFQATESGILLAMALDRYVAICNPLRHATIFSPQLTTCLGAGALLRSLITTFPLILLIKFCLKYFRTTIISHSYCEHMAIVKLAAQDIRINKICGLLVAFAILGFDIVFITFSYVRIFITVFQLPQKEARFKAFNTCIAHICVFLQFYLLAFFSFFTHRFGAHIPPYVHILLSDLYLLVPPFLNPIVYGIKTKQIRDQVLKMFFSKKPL
Outline: as §1

| Structure (SMILES) | odorant receptor agonist call (UniProt Q8VGX8) | odorant receptor agonist call (UniProt Q8VGY6) | odorant receptor agonist call (UniProt Q8VGZ2) | odorant receptor agonist call (UniProt Q8VGZ7) | odorant receptor agonist call (UniProt Q8VH10) | odorant receptor agonist call (UniProt Q8VH16) | odorant receptor agonist call (UniProt Q8VH20) | odorant receptor agonist call (UniProt Q8VH21) | odorant receptor agonist call (UniProt Q924H8) | odorant receptor agonist call (UniProt Q9EPN9) | odorant receptor agonist call (UniProt Q9R0K2) | odorant receptor agonist call (UniProt Q9WU86) | odorant receptor agonist call (UniProt Q8VH18) | odorant receptor agonist call (UniProt Q924X8) | odorant receptor agonist call (UniProt Q99NH4) | odorant receptor agonist call (UniProt Q9WU94) | odorant receptor agonist call (UniProt Q9WVD7) |
| --- | --- | --- | --- | --- | --- | --- | --- | --- | --- | --- | --- | --- | --- | --- | --- | --- | --- |
| CCC(=O)C(=O)CC | inactive | inactive | inactive | inactive | inactive | inactive | inactive | inactive | inactive | inactive | inactive | inactive | – | – | – | – | – |
| CCCCCC(=O)CC | inactive | inactive | inactive | inactive | inactive | inactive | inactive | inactive | inactive | inactive | inactive | inactive | – | – | – | – | – |
| CCCCCC1=C(C)CCC1=O | inactive | inactive | inactive | inactive | inactive | inactive | inactive | inactive | inactive | inactive | inactive | inactive | – | – | – | – | – |
| Cc1ccc(C(C)C)c(O)c1 | – | – | inactive | inactive | – | inactive | inactive | inactive | inactive | – | – | – | – | – | – | – | – |
| O=C(O)CCCCCC(=O)O | inactive | – | – | – | – | – | – | – | – | – | – | – | inactive | active | inactive | inactive | inactive |
| CC(=O)OCCc1ccccc1 | – | – | inactive | inactive | – | inactive | inactive | inactive | inactive | – | – | – | – | – | – | – | – |
